# Experimental data published in ChEMBL document CHEMBL1137143, “Synthesis of C8-linked pyrrolo[2,1-c][1,4]benzodiazepine-acridone/acridine hybrids as potential DNA-binding agents” (Bioorg Med Chem Lett, 2004).
# Columns and labels:
# Nucleic Acid [1] = experiment: (§1) DNA-binding ability was determined by thermal denaturation method using calf thymus (CT) DNA; expressed as Delta Tm after 0 hr; type: functional; conditions: Bos taurus
# Summary of the method: (§2)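 Thermal melting of CT-DNA, 100 µM, with ligand at 20 µM (1:5 PBD:DNA molar ratio) in 10 mM sodium phosphate + 1 mM EDTA, pH 7.00; incubated at 37 °C for 0 h or 18 h before melting. ΔTm taken relative to DNA alone, whose Tm is a mean of 10 separate determinations.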
# Nucleic Acid [2] = experiment: (§3) DNA-binding ability was determined by thermal denaturation method using calf thymus (CT) DNA; expressed as Delta Tm after 18 hr; type: functional; conditions: Bos taurus; summary of the method: as §2
# Bos taurus [3] = species: Bos taurus; experiment: as §1; type: functional, organism-based; summary of the method: as §2
# Bos taurus [4] = species: Bos taurus; experiment: as §3; type: functional, organism-based; summary of the method: as §2
# M14 = experiment: In vitro cytotoxicity was determined against M14 cell line; type: functional; conditions: Homo sapiens, read-out: LC50 (the source's name)
# A498 = experiment: In vitro cytotoxicity was determined against A498 cell line; type: functional; conditions: Homo sapiens, read-out: LC50 (the source's name)
# NCI-H23 = experiment: In vitro cytotoxicity was determined against NCI-H23 cell line; type: functional; conditions: Homo sapiens, read-out: LC50 (the source's name)
# UACC-62 = experiment: In vitro cytotoxicity was determined against UACC-62 cell line; type: functional; conditions: Homo sapiens, read-out: LC50 (the source's name)
SMILES,ΔTm (Nucleic Acid [1]) [°C],ΔTm (Nucleic Acid [2]) [°C],ΔTm (Bos taurus [3]) [°C],ΔTm (Bos taurus [4]) [°C],CC50 (M14) [nM],CC50 (A498) [nM],CC50 (NCI-H23) [nM],CC50 (UACC-62) [nM]
COc1cc2c(cc1O)N=C[C@@H]1CCCN1C2=O,0.4,0.7,,,,,,
COc1cc2c(cc1OCCNC(=O)c1cccc3c(O)c4ccccc4nc13)N=C[C@@H]1CCCN1C2=O,4.7,5.7,4.7,5.7,,,,
COc1cc2c(cc1OCCCNC(=O)c1cccc3cc4ccccc4nc13)N=C[C@@H]1CCCN1C2=O,5.9,7.7,,,,,,
COc1cc2c(cc1OCCCNC(=O)c1cccc3c(O)c4ccccc4nc13)N=C[C@@H]1CCCN1C2=O,11,12.5,,,< 10,50,70,< 10
COc1cc2c(cc1OCCNC(=O)c1cccc3cc4ccccc4nc13)N=C[C@@H]1CCCN1C2=O,3.1,5,,,,,,
